Source: PubChem BioAssay
This is one part of a sample in which hits are shown more often than they occur.
HUVEC inhibit: inhibitors of HUVEC proliferation, primary screen, cell-based, 384-well. CellTiter-Glo luminescence, 72 h; hits give low values. viability, % at 10 µM (by protocol). 86,000 compounds, 1.1% hits;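 active = viability at or below 30%; inactive = viability above 30%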;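 also: 100% = median luminescence of DMSO-only cell control wells on each plate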
HCT116 bCat-KO: primary screen for growth suppressors in beta-catenin knockout HCT116 cells (colon tumor, human); HCT116 beta-catenin knockout viability, CellTiter-Glo, 60 h; hits give low values; viability, % at 10 µM; 140,000 compounds, 1.5% hits; AID 818, 2007;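 active = viability at or under a set limit, the compound median less 4 SD, cut at about 6% in these data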;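 also: 0% = Hyamine 1622 control at 20 µM and 100% = untreated cell control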
HCT116 PTEN-null: growth suppression of PTEN-null HCT116, primary screen, cell-based, CellTiter-Glo. HCT116 PTEN-null viability, 60 h; hits give low values. viability, % at 10 µM. 140,000 compounds, 1.2% hits;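 active = viability at or below a set limit, 4 SD under the median of all tested compounds, cut at about 3.7% in these data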;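 also: PTEN knockout HCT116 line with beta catenin targeted HCT116 as companion control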
Fibroblast inh: antiproliferative effect on LL 47 fibroblasts – human, LL 47 cells, CellTiter-Glo luminescence, primary screen | viability, % at 10 µM | LL 47 human lung fibroblast viability, ATP luminescence; hits give low values | 85,000 compounds, 1.1% hits | AID 719, 2007;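 active = viability at or below 50% in the single dose screen; inactive = viability above 50%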;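 also: compound exposure lasted 72 h before the ATP readout; 100% = median luminescence of untreated cell-only wells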
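Test system: LL 47 human lung fibroblasts / Incubation: 72 h compound exposure at 37 °C after overnight plating / Technique: luminescent ATP detection, CellTiter-Glo / Compound dosing: 0.1% DMSO in all compound wells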
H69AR inhibit: proliferation blockers of H69AR lung cancer cells, primary screen, cell-based, human, 86K library; 85,000 compounds, 6% hits; H69AR lung tumor viability, ATP luminescence, 72 h; hits give low values; viability, % at 10 µM;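 active = viability at or below 40%; inactive = viability above 40%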;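 also: multidrug resistant small cell line overexpressing MRP-1 efflux transporter; 100% = mean luminescence of untreated control wells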
The depositor's hits bear a star; / = no result given.

SMILES	HUVEC inhibit	HCT116 bCat-KO	HCT116 PTEN-null	Fibroblast inh	H69AR inhibit
O=C(CSc1nnc(-c2cccs2)o1)Nc1cccc(S(=O)(=O)N2CCCCC2)c1	/	94.2	95.6	/	/
CCOC(=O)c1ccccc1NC(=O)Cn1c(-c2nonc2N)nc2ccccc21	37.5	17.0	15.2	46.7*	27.0*
COc1ccc(-c2nnc(Nc3nc4c(OC)cccc4s3)o2)c(OC)c1	20.4*	3.7*	6.4	50.2	33.5*
C=CCn1c(SCC(=O)c2ccc(O)c(O)c2)nnc1-c1ccccc1OC	75.8	47.1	66.5	67.7	20.0*
COc1ccccc1-c1nnc(SCC(=O)Nc2nc(-c3ccccc3)cs2)n1C	81.8	62.4	77.7	100.5	86.4
COc1ccc(Cl)cc1NC(=O)c1ccco1	79.6	89.0	95.1	93.6	83.0
Fc1cccc2sc(Nc3nnc(-c4ccccc4)o3)nc12	6.8*	23.7	16.7	55.8	56.8
CCCCN1C(=O)C(O)(CC(=O)c2ccco2)c2cc(Br)ccc21 (configuration not stated)	65.1	13.9	15.3	67.7	21.2*
O=C1CCN(N=Nc2cccc(Cl)c2)N1	81.6	83.5	85.1	100.6	30.8*
CCSC1=C(C#N)C(c2ccccc2OC)CC(=O)N1 (configuration not stated)	112.6	92.3	94.4	97.8	86.9
O=C(CN1CCCCC1)Nc1ccc(NC(=O)c2ccccc2Cl)cc1Cl	/	86.3	91.8	/	/
N#Cc1ccc(C(=O)Nc2cccc3ncccc23)c(F)c1	/	90.2	92.3	/	/
Nc1nc(Nc2cccc(F)c2)nc2ccccc12	74.3	69.8	71.5	/	35.6*
COc1ccc(-c2cc(-c3ccc(C)cc3)nc(SCc3nnc(-c4ccccc4)o3)c2C#N)cc1OC	/	1.5*	1.3*	/	/
COc1ccccc1N1C(=O)C2C(c3ccccc3F)NN(C(=O)c3ccc(C)cc3)C2C1=O (configuration not stated)	/	103.1	97.6	/	/
Cc1nn(C(=O)c2ccco2)c(C)c1CN1C(=O)c2ccccc2C1=O	100.3	106.0	100.0	96.8	110.8
Cc1nc(Cl)sc1C(=O)Nc1ccc(Cl)cc1	/	96.9	91.9	/	/
COc1ccc(CN2C(=O)/C(=C/c3ccncc3)SC2=S)cc1	/	2.5*	2.0*	/	/
CCCCCCNc1nc(-c2ccc(OC)cc2)c(CCC(=O)O)s1	/	96.3	94.0	/	/
COc1ccc2c(c1)OC1(C)CC2C(C(=O)c2ccccc2OC)C(=O)N1 (configuration not stated)	97.7	90.6	91.4	97.1	32.6*
Cc1cccc(C)c1NCc1nnc(SCC(=O)Nc2nc(-c3ccccc3)cs2)n1-c1ccccc1	/	54.4	57.0	/	/
NC(=O)c1c(NC(=O)c2ccccc2)sc2c1CCc1ccccc1-2	80.2	80.3	58.3	67.5	25.6*
Cc1onc(-c2ccccc2)c1C(=O)NNC(=S)NC(=O)/C=C/c1cccs1	/	32.2	27.2	/	/
CCCCCNCc1cccc(Br)c1	/	88.4	85.8	/	/
O=C(CC1(O)C(=O)N(Cc2ccccc2Cl)c2ccccc21)c1ccco1 (configuration not stated)	68.2	12.1	10.9	95.5	14.6*
SMILES	HUVEC inhibit	HCT116 bCat-KO	HCT116 PTEN-null	Fibroblast inh	H69AR inhibit
CCOC(=O)C1CCCN(C(=O)Cn2cnc3c2c(=O)n(C)c(=O)n3C)C1 (configuration not stated)	100.0	99.4	91.8	104.6	89.0
CCOC(=O)N1CCN(S(=O)(=O)c2ccc(F)cc2)CC1	88.0	105.5	93.0	102.5	103.8
Cc1ccc(-c2nc3n(n2)Cc2ccccc2-3)cc1	84.5	69.0	78.3	86.8	67.5
CC(=O)Nc1ccc2nc(-c3ccc(Br)o3)[nH]c2c1	/	95.0	96.6	/	/
COc1cccc(-c2nnc3sc(-c4ccc(C)cc4)nn23)c1	/	49.6	48.0	/	/
Cc1ccc(C(=O)/C=C/Nc2cccc([N+](=O)[O-])c2)o1	/	80.0	80.2	/	/
COC(=O)CCC(=O)Nc1sc(C)c(C)c1C(N)=O	84.6	100.4	100.6	98.4	18.9*
CCOC(=O)COc1ccc(S(=O)(=O)Nc2ccc3c(c2)OCO3)cc1	40.6	112.4	99.0	63.1	99.6
Cc1cccc(N/C(=N\S(=O)(=O)c2ccccc2)C(F)(F)F)c1	/	108.3	101.7	/	/
